The values below come from ChEMBL document CHEMBL1138711, “1,2,3,4-Tetrahydroquinoline-containing alphaVbeta3 integrin antagonists with enhanced oral bioavailability” (Bioorg Med Chem Lett, 2004).

Broadly, the pIC50 is the negative decadic logarithm of the IC50, by convention in mol/L. Higher therefore signals a low IC50. For orientation: bioavailability means the share of a dose that reaches the circulation, judged against a reference dose that is usually intravenous. Lower therefore signals little systemic uptake. As a reminder, the Cmax is the highest concentration seen after dosing. As usually defined, the half-life is the time in which the quantity being followed falls by half. Higher therefore signals slow decline. A word on the Tmax: it is the time at which the peak concentration occurs.

One data set deals with Integrin alpha-V/beta-3 (Homo sapiens, UniProt P05106+P06756). Nature of the data set: Inhibitory concentration for human vitronectin binding to immobilized alphaV-beta3 integrin. Type of data set: protein-complex assay.
For the next data set, the target named is Integrin alpha-V/beta-5 (Homo sapiens, UniProt P06756+P18084). Nature of the data set: Inhibitory concentration for human vitronectin binding to immobilized alphaV-beta5 integrin. Type of data set: protein-complex assay.
In data set [1] the target is Integrin alpha-IIb/beta-3 (Homo sapiens, UniProt P05106+P08514). Nature of the data set: Inhibitory concentration for biotinylated fibrinogen binding to immobilized alpha IIb beta-3 integrin. Type of data set: protein-complex assay.
A short description of data set [2]: Oral bioavailability in rat. Type of data set: ADME, organism-based. To be noted: in vivo. In a few lines:
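Rats dosed orally at 10 mg/kg (N = 4) and intravenously at 2 mg/kg (N = 4) unless otherwise noted. The oral vehicle was D5W (5% dextrose) adjusted to pH 2 with 0.1 N HCl. Plasma drug levels were measured by LC/MS, and bioavailability was derived by comparing oral with intravenous exposure.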

A short description of data set [3]: Maximum plasma concentration when administered perorally at 30 mg/kg dose. Type of data set: ADME, organism-based. Also noted: dose 30 mg/kg, route oral. Particulars: rat, po.
A short description of data set [4]: Plasma half-life when administered perorally at 30 mg/kg dose. To be noted: rat, po. Details: dose 30 mg/kg, route oral. In kind it is ADME, organism-based.
The nature of data set [5]: Maximum plasma concentration when administered perorally at 15 mg/kg dose in rat. To be noted: po. Also noted: dose 15 mg/kg, route oral. In kind it is ADME, organism-based.
The nature of data set [6]: Time to reach maximum plasma concentration when administered perorally at 15 mg/kg dose in rat. Particulars: po. Type of data set: ADME, organism-based. Details: dose 15 mg/kg, route oral.
The nature of data set [7]: Plasma half-life when administered perorally at 10 mg/kg dose. Particulars: rat, in vivo, po.

pIC50: −log10 of the molar value.

Sequence of Integrin alpha-V/beta-5 (P06756 31-889 limits assumed): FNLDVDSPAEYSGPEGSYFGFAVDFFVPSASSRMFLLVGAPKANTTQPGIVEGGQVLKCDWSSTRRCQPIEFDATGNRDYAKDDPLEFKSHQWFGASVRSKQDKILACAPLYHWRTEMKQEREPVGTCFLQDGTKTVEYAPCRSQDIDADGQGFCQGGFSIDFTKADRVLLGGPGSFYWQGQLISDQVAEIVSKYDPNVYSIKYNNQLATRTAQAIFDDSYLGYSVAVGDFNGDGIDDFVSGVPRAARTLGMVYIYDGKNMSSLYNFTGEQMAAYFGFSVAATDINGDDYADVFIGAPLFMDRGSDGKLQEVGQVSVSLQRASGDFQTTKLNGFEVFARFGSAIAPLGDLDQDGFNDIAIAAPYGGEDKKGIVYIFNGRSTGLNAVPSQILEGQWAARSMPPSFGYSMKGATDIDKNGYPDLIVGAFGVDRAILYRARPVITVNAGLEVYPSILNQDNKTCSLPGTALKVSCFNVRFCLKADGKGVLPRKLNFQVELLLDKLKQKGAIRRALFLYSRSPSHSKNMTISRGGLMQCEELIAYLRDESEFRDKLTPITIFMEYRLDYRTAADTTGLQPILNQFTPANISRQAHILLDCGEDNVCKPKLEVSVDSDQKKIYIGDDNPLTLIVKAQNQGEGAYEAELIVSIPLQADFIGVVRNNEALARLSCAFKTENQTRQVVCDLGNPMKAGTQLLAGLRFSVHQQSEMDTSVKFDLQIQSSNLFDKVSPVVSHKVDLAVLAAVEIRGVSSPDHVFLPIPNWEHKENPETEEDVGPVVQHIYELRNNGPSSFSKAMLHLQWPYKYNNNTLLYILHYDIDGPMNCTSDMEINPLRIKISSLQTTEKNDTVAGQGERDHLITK
Sequence of Integrin alpha-V/beta-5 (P06756 891-1048 limits assumed): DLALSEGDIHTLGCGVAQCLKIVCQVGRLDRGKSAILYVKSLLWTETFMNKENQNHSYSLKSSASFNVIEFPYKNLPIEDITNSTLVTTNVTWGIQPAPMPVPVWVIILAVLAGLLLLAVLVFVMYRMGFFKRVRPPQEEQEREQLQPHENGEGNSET
Sequence of Integrin alpha-V/beta-5 (P18084 24-799 limits assumed): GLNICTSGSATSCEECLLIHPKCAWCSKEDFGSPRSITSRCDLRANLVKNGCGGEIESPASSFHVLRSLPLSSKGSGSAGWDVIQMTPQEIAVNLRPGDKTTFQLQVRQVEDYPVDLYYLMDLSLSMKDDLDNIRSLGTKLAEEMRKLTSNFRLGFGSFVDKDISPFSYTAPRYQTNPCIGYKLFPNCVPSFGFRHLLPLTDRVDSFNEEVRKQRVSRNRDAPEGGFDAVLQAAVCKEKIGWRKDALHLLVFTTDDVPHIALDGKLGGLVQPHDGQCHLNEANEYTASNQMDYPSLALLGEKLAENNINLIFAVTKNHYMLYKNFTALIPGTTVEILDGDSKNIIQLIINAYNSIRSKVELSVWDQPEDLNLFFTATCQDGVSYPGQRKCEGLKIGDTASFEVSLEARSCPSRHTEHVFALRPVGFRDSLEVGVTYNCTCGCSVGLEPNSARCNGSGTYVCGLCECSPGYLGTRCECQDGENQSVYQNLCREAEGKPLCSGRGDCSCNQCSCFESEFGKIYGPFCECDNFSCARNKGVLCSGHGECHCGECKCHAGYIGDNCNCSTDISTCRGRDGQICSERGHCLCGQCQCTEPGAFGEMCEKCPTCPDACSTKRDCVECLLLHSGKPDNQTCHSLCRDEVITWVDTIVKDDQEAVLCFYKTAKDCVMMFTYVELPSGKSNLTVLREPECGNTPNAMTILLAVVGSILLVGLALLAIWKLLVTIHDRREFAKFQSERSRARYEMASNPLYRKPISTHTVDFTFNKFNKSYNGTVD
Sequence of Integrin alpha-IIb/beta-3 (P05106 27-788 limits assumed): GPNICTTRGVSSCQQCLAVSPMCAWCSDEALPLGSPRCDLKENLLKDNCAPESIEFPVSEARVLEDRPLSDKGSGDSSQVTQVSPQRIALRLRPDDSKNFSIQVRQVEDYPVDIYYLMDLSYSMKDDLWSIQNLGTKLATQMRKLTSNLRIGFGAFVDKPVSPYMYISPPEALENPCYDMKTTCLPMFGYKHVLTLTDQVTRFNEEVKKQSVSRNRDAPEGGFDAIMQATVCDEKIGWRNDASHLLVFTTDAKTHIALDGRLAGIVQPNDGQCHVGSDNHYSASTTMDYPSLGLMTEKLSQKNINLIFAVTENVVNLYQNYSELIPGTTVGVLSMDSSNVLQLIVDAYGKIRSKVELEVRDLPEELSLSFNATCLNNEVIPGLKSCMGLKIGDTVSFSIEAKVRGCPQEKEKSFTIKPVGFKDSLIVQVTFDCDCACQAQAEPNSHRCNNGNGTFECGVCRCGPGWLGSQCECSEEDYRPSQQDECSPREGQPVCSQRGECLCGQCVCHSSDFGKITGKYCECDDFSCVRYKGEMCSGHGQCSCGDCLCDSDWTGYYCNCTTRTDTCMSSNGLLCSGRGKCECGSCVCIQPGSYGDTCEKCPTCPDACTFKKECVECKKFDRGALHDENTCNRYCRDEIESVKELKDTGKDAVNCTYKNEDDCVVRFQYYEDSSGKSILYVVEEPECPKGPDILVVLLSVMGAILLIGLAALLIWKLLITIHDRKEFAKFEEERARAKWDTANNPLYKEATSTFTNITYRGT
Sequence of Integrin alpha-IIb/beta-3 (P08514 32-887 limits assumed): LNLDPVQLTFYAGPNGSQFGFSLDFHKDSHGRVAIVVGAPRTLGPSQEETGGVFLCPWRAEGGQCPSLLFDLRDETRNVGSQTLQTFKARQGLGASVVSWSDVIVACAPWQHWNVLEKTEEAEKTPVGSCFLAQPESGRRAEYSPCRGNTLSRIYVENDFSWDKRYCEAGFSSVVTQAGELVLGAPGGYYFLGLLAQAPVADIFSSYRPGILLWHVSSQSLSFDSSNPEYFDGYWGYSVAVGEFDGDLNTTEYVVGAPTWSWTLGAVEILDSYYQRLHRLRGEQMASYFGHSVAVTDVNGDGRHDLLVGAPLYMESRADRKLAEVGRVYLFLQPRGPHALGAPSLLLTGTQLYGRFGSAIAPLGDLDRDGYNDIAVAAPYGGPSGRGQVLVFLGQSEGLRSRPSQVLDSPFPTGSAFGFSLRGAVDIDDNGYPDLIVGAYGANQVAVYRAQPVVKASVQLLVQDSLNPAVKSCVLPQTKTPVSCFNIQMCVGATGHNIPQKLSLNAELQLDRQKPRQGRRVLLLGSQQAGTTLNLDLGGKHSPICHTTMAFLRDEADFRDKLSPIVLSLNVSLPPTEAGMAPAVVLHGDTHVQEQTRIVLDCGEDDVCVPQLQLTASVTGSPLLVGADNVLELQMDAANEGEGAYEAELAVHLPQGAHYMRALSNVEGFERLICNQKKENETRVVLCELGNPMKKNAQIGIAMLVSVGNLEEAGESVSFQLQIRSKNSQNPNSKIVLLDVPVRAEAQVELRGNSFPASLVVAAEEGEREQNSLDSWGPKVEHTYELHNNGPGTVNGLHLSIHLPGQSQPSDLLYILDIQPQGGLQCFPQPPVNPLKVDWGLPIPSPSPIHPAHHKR
Sequence of Integrin alpha-IIb/beta-3 (P08514 891-1039 limits assumed): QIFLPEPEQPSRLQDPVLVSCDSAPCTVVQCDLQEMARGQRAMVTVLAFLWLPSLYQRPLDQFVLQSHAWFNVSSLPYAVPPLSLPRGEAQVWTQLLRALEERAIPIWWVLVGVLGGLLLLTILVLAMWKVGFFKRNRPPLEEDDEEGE
Sequence of Integrin alpha-V/beta-3 (P05106 27-788 limits assumed): as the sequence (P05106 27-788 limits assumed) above
Sequence of Integrin alpha-V/beta-3 (P06756 31-889 limits assumed): as the sequence (P06756 31-889 limits assumed) above
Sequence of Integrin alpha-V/beta-3 (P06756 891-1048 limits assumed): as the sequence (P06756 891-1048 limits assumed) above

As for `O=C(O)C[C@H](c1cnc2ccccc2c1)C1CCN(C(=O)CCCc2ccc3c(n2)NCCC3)CC1`, the pIC50 at Integrin alpha-V/beta-3 is 9.30; at Integrin alpha-V/beta-5, 7.44; in data set [1], 6.06. This compound also displayed a bioavailability in data set [2] of 1%.
With `O=C(O)C[C@@H](CC1CCN(C(=O)CCc2ccc3c(n2)NCCC3)CC1)c1cnc2ccccc2c1`, the pIC50 at Integrin alpha-V/beta-3 is 9.10; on Integrin alpha-V/beta-5 it was 8.66; in data set [1], 5.96. The compound further displayed a bioavailability in data set [2] of 4%. Also, in [3] (plasma), the concentration peaked (Cmax) at 500 nM. Besides, the half-life in data set [4] is 3 h.
With `O=C(O)C[C@H](NC(=O)C1CCN(C(=O)CCc2ccc3c(n2)NCCC3)CC1)c1cnc2ccccc2c1`, the pIC50 at Integrin alpha-V/beta-3 was 8.59; at Integrin alpha-V/beta-5 it was 6.57; in data set [1], 5.54.
Regarding `O=C(O)C[C@H](NC(=O)C1CCN(C(=O)CCCNC2=NCCN2)CC1)c1cnc2ccccc2c1`, the figures for the negative-log IC50 (pIC50) (on Integrin alpha-V/beta-3; on Integrin alpha-V/beta-5; in data set [1]) were 8.44, 6.33 and 6.77, respectively. The compound further gave a bioavailability in data set [2] of 4%. The same compound yielded a maximum concentration (Cmax) in [3] (plasma) of 800 nM. For the same compound, in data set [4], the half-life is 7 h.
For `O=C(O)C[C@@H]1Cc2ccc(OCCCNc3ccccn3)cc2Cc2ccccc21`, the pIC50 on Integrin alpha-V/beta-3 is 8.40; on Integrin alpha-V/beta-5, 8.54; in [1] it was 5.92.
As for `O=C(O)C[C@@H](C1CCN(C(=O)CCCc2ccc3c(n2)NCCC3)CC1)C1CNc2ccccc2C1` (mixture of isomers), the pIC50 was 8.43 on Integrin alpha-V/beta-3, 6.59 on Integrin alpha-V/beta-5 and 4.82 in [1]. Further, the F in [2] is given as 100%.
In the case of `O=C(O)CC(CC1CCN(C(=O)CCc2ccc3c(n2)NCCC3)CC1)C1CNc2ccccc2C1` (racemic), in data set [1], the negative-log IC50 (pIC50) is 4.85. The concentration in [5] peaked (Cmax) at 21000 nM. Further, in data set [6], the Tmax was found to be 2 h.
With `CN1CC(C(CC(=O)O)CC2CCN(C(=O)CCc3ccc4c(n3)NCCC4)CC2)Cc2ccccc21` (racemic), the pIC50 is 7.31 at Integrin alpha-V/beta-3, 6.74 at Integrin alpha-V/beta-5 and under 4.30 in data set [1].
As to `O=C(O)C[C@@H](C1CCN(C(=O)CCCc2ccc3c(n2)NCCC3)CC1)C1CNc2ccccc2C1` (single isomer, unassigned; isomer b), the negative logarithm of the IC50 (pIC50) was 7.15 on Integrin alpha-V/beta-3, 5.60 on Integrin alpha-V/beta-5 and under 4.30 in data set [1].
Regarding `O=C(O)C[C@@H](C1CCN(C(=O)CCCc2ccc3c(n2)NCCC3)CC1)C1CNc2ccccc2C1` (single isomer, unassigned; isomer d), the negative logarithm of the IC50 (pIC50) on Integrin alpha-V/beta-3 was 8.27; at Integrin alpha-V/beta-5, 6.80; in [1], 4.77. This compound gave a F in data set [2] of 52%. For the same compound, the Cmax in data set [3] (in vivo) turned out to be 58000 nM. The T1/2 in [7] was 1 h.
Consider `O=C(O)C[C@@H](CC1CCN(C(=O)CCc2ccc3c(n2)NCCC3)CC1)c1cnc2c(c1)CCCC2` (stereo in doubt; 28), for which the pIC50 was 8.80 at Integrin alpha-V/beta-3, 7.96 on Integrin alpha-V/beta-5 and 5.52 in data set [1]. The same compound came in with a F in data set [2] of 0%.
As for `COc1ccc([C@@H](CC(=O)O)CC2CCN(C(=O)CCc3ccc4c(n3)NCCC4)CC2)cn1` (stereo in doubt; 34), the figures for the pIC50 (on Integrin alpha-V/beta-3; at Integrin alpha-V/beta-5; in data set [1]) were 9.15, 8.57 and 5.21, respectively. This compound gave a F in data set [2] of 8%. This compound also came in with a maximum concentration (Cmax) in data set [3] (in vivo) of 900 nM.
On to `COc1ccc([C@@H](CC(=O)O)CC2CCN(C(=O)CCc3ccc4c(n3)NCCC4)CC2)cn1` (stereo in doubt; form 1), for which the pIC50 is 9.40 at Integrin alpha-V/beta-3, 8.51 at Integrin alpha-V/beta-5 and 5.74 in data set [1]. This compound displayed a F in [2] of 2%. In data set [3] (in vivo), this compound registered a Cmax of 100 nM. This compound gave a half-life in data set [4] of 2 h.
As for `O=C(O)C[C@@H](C1CCN(C(=O)CCCc2ccc3c(n2)NCCC3)CC1)C1CNc2ccccc2C1` (stereo in doubt; form 1), the pIC50 on Integrin alpha-V/beta-3 was 8.80; at Integrin alpha-V/beta-5 it was 7.36; in [1], 4.89. The F in data set [2] was determined as 46%. The compound further came in with a Cmax in data set [3] (in vivo) of 8000 nM. The compound further showed a half-life in [4] of 2 h.
In the case of `O=C(O)C[C@@H](CC1CCN(C(=O)CCc2ccc3c(n2)NCCC3)CC1)c1cnc2c(c1)CCCC2` (stereo in doubt; form 1), the negative-log IC50 (pIC50) at Integrin alpha-V/beta-3 was 7.59; at Integrin alpha-V/beta-5 it was 6.00; in data set [1] it was under 4.30.
On to `COc1ccc([C@@H](CC(=O)O)CC2CCN(C(=O)CCc3ccc4c(n3)NCCC4)CC2)cn1` (stereo in doubt; form 2), for which the pIC50 at Integrin alpha-V/beta-3 is 7.80; at Integrin alpha-V/beta-5 it was 7.01; in data set [1], under 4.30.
Regarding `O=C(O)C[C@@H](C1CCN(C(=O)CCCc2ccc3c(n2)NCCC3)CC1)C1CNc2ccccc2C1` (stereo in doubt; form 2), the pIC50 at Integrin alpha-V/beta-3 was 7.00; at Integrin alpha-V/beta-5 it was 5.82; in data set [1] it was under 4.30.
For `O=C(O)C[C@@H](CC1CCN(C(=O)CCc2ccc3c(n2)NCCC3)CC1)c1cnc2c(c1)CCCC2` (stereo in doubt; form 4), in that order: 7.28, 5.66 and under 4.30.
